Results of several laboratories.
Lines come from different studies, so protocols differ.
Target: cGMP-dependent protein kinase 1 (PRKG1, Homo sapiens, UniProt Q13976)
Sequence (Q13976 1-671, as in one of the studies): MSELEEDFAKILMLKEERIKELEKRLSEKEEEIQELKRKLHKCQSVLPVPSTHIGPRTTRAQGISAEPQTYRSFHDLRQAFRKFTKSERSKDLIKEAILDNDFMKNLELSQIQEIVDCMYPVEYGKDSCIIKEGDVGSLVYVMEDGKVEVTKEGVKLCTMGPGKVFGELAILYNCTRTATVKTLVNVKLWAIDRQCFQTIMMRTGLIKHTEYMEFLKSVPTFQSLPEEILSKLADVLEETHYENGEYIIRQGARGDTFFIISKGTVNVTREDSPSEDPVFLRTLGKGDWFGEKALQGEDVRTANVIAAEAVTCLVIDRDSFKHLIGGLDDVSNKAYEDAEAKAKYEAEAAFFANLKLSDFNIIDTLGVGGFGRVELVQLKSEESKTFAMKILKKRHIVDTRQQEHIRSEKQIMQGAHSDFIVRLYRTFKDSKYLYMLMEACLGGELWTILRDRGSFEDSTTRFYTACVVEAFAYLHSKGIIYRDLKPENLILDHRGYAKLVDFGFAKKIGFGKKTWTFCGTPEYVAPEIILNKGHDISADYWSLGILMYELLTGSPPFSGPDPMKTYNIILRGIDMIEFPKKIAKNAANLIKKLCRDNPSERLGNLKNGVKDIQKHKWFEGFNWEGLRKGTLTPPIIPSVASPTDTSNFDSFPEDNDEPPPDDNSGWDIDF

`CCOC(=O)c1cc2cc(-c3cc(C(=O)NCc4ccc(C(=O)O)cc4)nn3C)ccc2[nH]1` gave a remaining binding of 91% (cell-free assay, competition with immobilised ligand; 0.1 µM).
`c1cncc(-c2cccc(Nc3nccc(NC4CCCCC4)n3)c2)c1` gave a remaining binding of 100% (binding, competition with immobilised ligand; 10 µM).
`C[C@@H]1CCN(c2nccc(-c3cnn4ncccc34)n2)C1` gave a remaining binding of 68% (binding; 1 µM).
`CS(=O)(=O)NCC[C@H](NC(=O)c1cncc2c1cnn2-c1ccc(F)cc1)c1ccnc(S(C)(=O)=O)c1` gave a remaining binding of 96% (cell-free assay, competition with immobilised ligand; 1 µM).
`O=C(c1ccc(Nc2ncc(Cl)c(-c3ccc(Cl)s3)n2)cc1)N1CCC(N2CCCC2)CC1` gave a remaining binding of 100% (binding, competition with immobilised ligand; 1 µM).
`COc1cc(-c2cn(C3CCc4c(F)cccc4N(CC(F)(F)F)C3=O)nn2)ccc1-n1cnc(C)c1` (stereo not drawn) has a remaining binding of 100% (cell-free assay, competition with immobilised ligand; 1 µM).
With `O=C(c1ccc(Nc2nccc(-c3cc4ccccc4s3)n2)cc1)N1CCC(N2CCCC2)CC1` the remaining binding was 100% (binding, competition with immobilised ligand; 1 µM).
The remaining binding of `CN(CCCC(F)(F)F)c1nccc(-c2cnn3ncccc23)n1` is reported as 100% (binding; 1 µM).
With `COc1ccc2c(c1)O[C@@H](c1ccc(OC)c(OC)c1)C[C@H]2NC(=O)C1(c2ccc3c(c2)OC(F)(F)O3)CC1` the remaining binding was 100% (cell-free assay, competition with immobilised ligand; 1 µM).
`O=C(Nc1c[nH]nc1C(=O)NC1CCNCC1)c1cc(F)cc(F)c1` gave a remaining binding of 100% (binding, competition with immobilised ligand; 1 µM).
For `Cc1cnn2ncc(-c3ccnc(N(C)C)n3)c2c1`, the remaining binding was 99% (binding; 1 µM).
With `COc1cnc(Nc2cccc(S(N)(=O)=O)c2)nc1N1CCN(c2ccccc2)C(=O)C1` the remaining binding was 100% (binding, competition with immobilised ligand; 1 µM).
`Nc1ncc2c(n1)-c1c([nH]c3ccc(C#CC4CC4)cc13)CCCC2` has a remaining binding of 86% (binding, competition with immobilised ligand; 1 µM).
The remaining binding of `CN([C@@H]1CCc2c(CC(=O)O)c3cc(S(C)(=O)=O)ccc3n2C1)S(=O)(=O)c1ccc(F)cc1` is reported as 95% (cell-free assay, competition with immobilised ligand; 1 µM).
The remaining binding of `FC(F)(F)Oc1cccc(-c2cnc3ccc(-c4ccncc4)nn23)c1` is reported as 98% (cell-free assay, competition with immobilised ligand; 5 µM).
`CN(C)c1nccc(-c2cnn3ncccc23)n1` gave a remaining binding of 100% (binding; 1 µM).
`O=C(c1ccc(Nc2ncc(Cl)c(-c3cc4ccccc4s3)n2)cc1)N1CCC(N2CCCC2)CC1` gave a remaining binding of 100% (binding, competition with immobilised ligand; 1 µM).
`CC1CCCN1c1nccc(-c2cnn3ncccc23)n1` (stereo not drawn) has a remaining binding of 89% (binding; 1 µM).
`FC(F)(F)c1ccc2c(c1)nc(-c1cccnc1)n2C1CC1` has a remaining binding of 87% (cell-free assay, competition with immobilised ligand; 1 µM).
`N[C@H]1CCN(c2nccc(-c3cnn4ncccc34)n2)C1` has a remaining binding of 89% (binding; 1 µM).
`CCN1CCN(Cc2ccc(C(=O)Nc3ccc(C)c(Oc4ccc5c(c4)CC(=O)N5)c3)cc2C(F)(F)F)CC1` gave a remaining binding of 100% (binding, competition with immobilised ligand; 1 µM).
